Assay results taken from ChEMBL document CHEMBL4334504 (J Med Chem, 2019).
In brackets after ≈: the same amount, converted by molar mass. Activity calls are given as the source filed them. No cut-off for these calls is given here.

Tests used:
[1] = tested on: Clostridioides difficile; experiment: Antibacterial activity against Clostridium difficile 4118 ATCC BAA 1870 assessed as bacterial growth inhibition incubated for 48 hrs under anaerobic condition by CLSI protocol-based assay; type: functional; conditions: 4118 ATCC BAA 1870, 48 h
Summary of the method: (§1)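 Broth microdilution following CLSI guidance. Strains pre-grown anaerobically on BHIS agar (BHI plus yeast extract, vitamin K1, hemin) at 37 °C for 48 h. ~10^5 CFU/mL in BHIS broth added to serial compound dilutions. Incubated anaerobically at 37 °C for 48 h. MIC is the lowest concentration showing visible growth inhibition.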

[2] = tested on: Clostridioides difficile; experiment: Antibacterial activity against Clostridium difficile VPI 10463 ATCC 43255 assessed as bacterial growth inhibition incubated for 48 hrs under anaerobic condition by CLSI protocol based assay; type: functional; conditions: ATCC 43255 VPI 10463, 48 h; summary of the method: as §1
[3] = tested on: Clostridioides difficile; experiment: Bactericidal activity against Clostridium difficile 4118 ATCC BAA 1870 assessed as reduction in bacterial colony forming units at 8 fold MIC preincubated followed by re-plating on BHIS agar plate and measured after 24 hrs under anaerobic condition by time-kill assay; type: functional, organism-based
[4] = tested on: Bifidobacterium bifidum; experiment: Effect on growth of Bifidobacterium bifidum 212A ATCC 11863 measured after 48 hrs in anerobic conditions by CLSI method; type: organism-based; conditions: in vivo
[5] = Drug level in CDI patient plasma at 200 mg, po administered every 12 hrs for 10 days and measured 3 to 5 hrs post last dose by LC-MS/MS analysis; type: ADME, organism-based; conditions: human, in vivo
[6] = tested on: Lacticaseibacillus paracasei; experiment: Effect on growth of Lactobacillus casei ATCC 334 measured after 48 hrs in 5% CO2 by CLSI method
[7] = Effect on growth of Lactobacillus crispatus JV-V01 HM 103 measured after 48 hrs in 5% CO2 by CLSI method; conditions: lactobacillus crispatus jv-v01, 48 h
[8] = Effect on growth of Lactobacillus gasseri EX336960VC03 HM 400 measured after 48 hrs in 5% CO2 by CLSI method; conditions: lactobacillus gasseri ex336960vc03, 48 h
[9] = tested on: Caco-2; experiment: Cytotoxicity against human Caco2 cells at > 256 uM measured after 2 hrs by MTS assay; type: cell-based; conditions: caco-2, 2 h
[10] = tested on: HRT-18 cell line; experiment: Cytotoxicity against human HRT18 cells at > 256 uM measured after 2 hrs by MTS assay; type: cell-based; conditions: hrt-18, 2 h
[11] = tested on: Vero; experiment: Cytotoxicity against African green monkey Vero cells at > 256 uM measured after 2 hrs by MTS assay; type: cell-based; conditions: chlorocebus sabaeus
[12] = tested on: Escherichia coli; experiment: Effect on growth of Escherichia coli ATCC 25922 assessed as bacterial growth inhibition measured after 16 to 18 hrs by CLSI method; type: organism-based; conditions: in vivo
Summary of the method: (§2)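 CLSI microdilution. Colonies from TSA (16-20 h, 37 °C) suspended in PBS to 0.5 McFarland, then diluted in TSB to ~10^5 CFU/mL. Incubated with serial compound dilutions for 16-20 h at 37 °C. MIC is the lowest concentration inhibiting growth.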

[13] = tested on: Enterobacter cloacae; experiment: Effect on growth of Enterobacter cloacae ATCC BAA 1143 assessed as bacterial growth inhibition measured after 16 to 18 hrs grown in tryptic soy medium by CLSI method; type: organism-based; conditions: in vivo; summary of the method: as §2
[14] = Aqueous solubility of compound in PBS buffer at 1 to 100 ug/ml at pH 7.3 to 7.5 measured after 24 hrs by HPLC analysis; type: physicochemical
Summary of the method: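 3 mg compound in 3 mL PBS (pH 7.3-7.5) shaken 24 h at 25 °C, then centrifuged. Supernatant mixed 1:1 with acetonitrile and analysed by HPLC (C18, 1 mL/min). Solubility calculated from a standard curve (1 mg/mL methanol stock) and the dilution factor.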

[15] = Stability of compound in simulated gastric fluid assessed as parent compound remaining at pH 1.6 measured after 4 hrs by HPLC analysis; type: ADME; conditions: read-out: Stability
Summary of the method: (§3)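 200 µL of a 50 µg/mL methanol stock mixed with 800 µL SGF (pH 1.6) or SIF (pH 6.0), stirred at 37 °C. Sampled at 4 and 8 h for isocratic HPLC (acetonitrile/water 50:50, 1.0 mL/min, 254 nm). Percent remaining calculated as AUC after incubation / AUC before incubation.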

[16] = Stability of compound in simulated gastric fluid assessed as parent compound remaining at pH 1.6 measured after 8 hrs by HPLC analysis; type: ADME; conditions: read-out: Stability; summary of the method: as §3
[17] = Stability of compound in simulated intestinal fluid assessed as parent compound remaining at pH 6 measured after 4 hrs by HPLC analysis; type: ADME; conditions: read-out: Stability; summary of the method: as §3
[18] = Stability of compound in simulated intestinal fluid assessed as parent compound remaining at pH 6 measured after 8 hrs by HPLC analysis; type: ADME; conditions: read-out: Stability; summary of the method: as §3
[19] = tested on: Clostridioides difficile; experiment: Ratio of MBC99.9 to MIC for Clostridium difficile 4118 ATCC BAA 1870; type: functional
[20] = tested on: Clostridioides difficile; experiment: Bactericidal activity against Clostridium difficile 4118 ATCC BAA 1870 assessed as reduction in bacterial colony forming units at 8 fold MIC preincubated followed by re-plating on BHIS agar plate and measured after 6 hrs under anaerobic condition by time-kill assay relative to control; type: functional; parameters: scale not given: the % may be the effect or the level left
[21] = tested on: Clostridioides difficile; experiment: Bactericidal activity against Clostridium difficile 4118 ATCC BAA 1870 incubated for 48 hrs followed by re-plating on BHIS agar plates and measured after 24 hrs; type: functional; conditions: read-out: MBC99.9
[22] = Cytotoxicity against human Caco2 cells measured after 2 hrs by MTS assay; type: cell-based; conditions: Caco-2 cells
[23] = Cytotoxicity against human HRT18 cells measured after 2 hrs by MTS assay; type: cell-based; conditions: HRT-18 cells
[24] = Cytotoxicity against African green monkey Vero cells measured after 2 hrs by MTS assay; type: cell-based; conditions: chlorocebus sabaeus

Compound | MIC [1] [µM] | MIC [2] [µM] | MIC [4] [µM] | MIC [6] [µM] | MIC [7] [µM] | MIC [8] | Activity [9] | Activity [10] | Activity [11] | MIC [12] [µM] | MIC [13] [µM] | solubility at 24 h [14] [µg/mL] | remaining at 4 h [15] [%] | remaining at 8 h [16] [%] | remaining at 4 h [17] [%] | remaining at 8 h [18] [%] | other results
CCc1c(Cl)c(O)c(Cl)c(O)c1C(=O)O[C@H]1[C@H](O)[C@H](OC)[C@H](OC/C2=C\C=C\C[C@H](O)/C(C)=C/[C@H](CC)[C@@H](O[C@@H]3OC(C)(C)[C@@H](OC(=O)C(C)C)[C@H](O)[C@@H]3O)/C(C)=C/C(C)=C/C[C@@H]([C@@H](C)O)OC2=O)O[C@@H]1C [FIDAXOMICIN] | 0.1 (≈ 0.106 µg/mL) | 0.1 (≈ 0.106 µg/mL) | > 242 | > 242 | 30 (≈ 31.7 µg/mL) | <= 2 uM |  |  |  |  |  |  |  |  |  |  | Activity [3]: Active; Cp [5]: 25 to 50 ng/mL
Cc1nc2c([N+](=O)[O-])csc2c(=O)n1Cc1ccc([N+](=O)[O-])cc1 | 6 (≈ 2.08 µg/mL) | 12 (≈ 4.16 µg/mL) | > 739 | > 739 | > 739 | > 739 µM | Non-Toxic | Non-Toxic | Non-Toxic | > 739 | > 739 | 12.7 (≈ 36.8 µM) | > 95 | > 95 | > 95 | 90 | 
O=c1[nH]c(/C=C/c2ccc(F)cc2)nc2c([N+](=O)[O-])csc12 | 3 (≈ 0.952 µg/mL) | 6 (≈ 1.9 µg/mL) | > 807 | > 807 | > 807 | > 807 µM | Non-Toxic | Non-Toxic | Non-Toxic | > 807 | > 807 | 14.8 (≈ 46.6 µM) | 50 | 48 | 60 | 51 | Ratio [19]: 2; Activity [20]: 100%; MBC [21]: 6 µM (≈ 1.9 µg/mL)
Cc1nc2c([N+](=O)[O-])csc2c(=O)[nH]1 | 19 (≈ 4.01 µg/mL) | 38 (≈ 8.03 µg/mL) | > 1212 | > 1212 | > 1212 | > 1212 µM | Non-Toxic | Non-Toxic | Non-Toxic | > 1212 | > 1212 | > 500 | 90 | 90 | 91 | 76 | CC50 at 2 h [22]: > 606 µM; CC50 at 2 h [23]: > 606 µM; CC50 at 2 h [24]: > 606 µM
Cc1nc(N2CCOCC2)c2scc([N+](=O)[O-])c2n1 | 14 (≈ 3.92 µg/mL) | 14 (≈ 3.92 µg/mL) | > 913 | > 913 | > 913 | > 913 µM | Non-Toxic | Non-Toxic | Non-Toxic | > 913 | > 913 | 18.7 (≈ 66.7 µM) | < 10 | < 10 | 79 | 80 | 
O=c1[nH]c(/C=C/c2ccccc2F)nc2c([N+](=O)[O-])csc12 | 6 (≈ 1.9 µg/mL) | 12 (≈ 3.81 µg/mL) | > 807 | > 807 | > 807 | > 807 µM | Non-Toxic | Non-Toxic | Non-Toxic | > 807 | > 807 |  |  |  |  |  | 
O=c1[nH]c(/C=C/c2ccc(Cl)cc2)nc2c([N+](=O)[O-])csc12 | 6 (≈ 2 µg/mL) | 6 (≈ 2 µg/mL) | > 767 | > 767 | > 767 | > 767 µM | Non-Toxic | Non-Toxic | Non-Toxic | > 767 | > 767 |  |  |  |  |  | 
Cc1nc2c([N+](=O)[O-])csc2c(=O)n1CCCc1ccccc1 | 12 (≈ 3.95 µg/mL) | 12 (≈ 3.95 µg/mL) | > 777 | > 777 | > 777 | > 777 µM | Non-Toxic | Non-Toxic | Non-Toxic | > 777 | > 777 | 10.8 (≈ 32.7 µM) | 45 | < 10 | < 10 | < 10 | 
Cc1nc2c([N+](=O)[O-])csc2c(=O)n1Cc1ccccc1 | 7 (≈ 2.11 µg/mL) | 56 (≈ 16.9 µg/mL) | > 425 | > 425 | > 425 | > 425 µM | Non-Toxic | Non-Toxic | Non-Toxic | > 850 | > 850 |  |  |  |  |  | 
